167 variants from the RNAGym collection of RNA variant scans (doi:10.1126/science.aae0568) can be followed below.

Fewer inactive variants are shown than the library holds.

Sequences and labels used below:
B1: tRNA (parent)
chain: GUUCCGUUGGCGUAAUGGUAACGCGUCUCCCUCCUAAGGAGAAGACUGCGGGUUCGAGUCCCGUACGGAACG

This data set covers variants of B1. Nature of the data set: yeast fitness relative to wild type (ratio to wild type); higher = fitter; tRNA-Arg(CCU), competitive growth, 37 C, YPD. Put shortly:
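Changes in genotype frequencies gave Darwinian fitness relative to wild type. Frequencies were read by 100-nucleotide paired-end sequencing of gene amplicons before and after pooled Saccharomyces cerevisiae strains, carrying tRNA-Arg(CCU) gene variants at the native locus, were competed in YPD at 37°C for 24 hours in six replicates. A genotype was kept only with ≥ 100 starting reads, and estimates < 0.5 were set to 0.5.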
For U35C U59A A70C, the yeast fitness was ≤ 0.5. The result for A36G A40G reads 1.01; that for U35C G63A, 0.614.

In the case of A36G A45C A57C U64A G68A, the yeast fitness is ≤ 0.5. With U35A A36C C66A, the yeast fitness is ≤ 0.5.

With C34U A57G, the yeast fitness came to 0.737. With C34U A57U, the yeast fitness was ≤ 0.5. Turning to U35G G63A, the yeast fitness stood at 0.7. As to A36G G58A C60U, the yeast fitness was ≤ 0.5. For C34U A40U C61G the value was ≤ 0.5; for A36C C55U C66A, ≤ 0.5. For A36C G38C G50C G51A G63C the value was 0.642; for C34U G51C G58C, ≤ 0.5.

As for C34U A42C A43U, the yeast fitness was ≤ 0.5. The result for U35A A57U C61U reads ≤ 0.5.

Regarding C34U C46U U64A, the yeast fitness turned out to be 0.642. The result for A36U A40G U53A reads 0.627; that for A36C A43U, 0.575. Take U35C G44C: the yeast fitness turned out to be 0.88.

Turning to A36C A37U, the yeast fitness is ≤ 0.5. For A36C A37G the value was 0.611.

On to A36G G67C, for which the yeast fitness worked out at 0.759. For U35A G41A C55U the value was 0.539; for C34U U54A, ≤ 0.5. For C34U G50A G56C the value was 0.662.

Take C34U G39C C66U: the yeast fitness is ≤ 0.5. The result for A36G A43C reads 0.819; that for A36C U53A, 0.643. The result for C34U G44C U47G A65G reads ≤ 0.5.

U35A C46A C55A A69U: the yeast fitness is ≤ 0.5. For A36G C66U A69U, the yeast fitness was found to be 0.76. In the case of C34U C60U, the yeast fitness stood at 0.563. The result for C34U G39C reads 0.571; that for C34U G58C C62G G67A, ≤ 0.5. Regarding A36C U59C, the yeast fitness stood at 0.562. For U35A C46A C49G G52A C60U the value was 0.661. The result for C34U U35G G38A C62U A65C G67A reads ≤ 0.5. The result for A36G U59C C61A C62U reads ≤ 0.5. For the variant A36U A43C G44C G48C, the yeast fitness is ≤ 0.5.

Turning to C34U G52C C55U G58A, the yeast fitness was ≤ 0.5. The result for C34U C49U A65C reads 0.612; that for U35C C46A A70U, 0.767; that for U35A A42C, 0.643. For A36C G38A G58A the value was 0.562. For A36G A45U A70U the value was 0.708; for U35C A36G, 0.931. In the case of A36C C60U C62U A65C, the yeast fitness was ≤ 0.5. For A36G C49U A69C the value was 0.836; for U35A C49G C60A, ≤ 0.5; for A36C G52A, ≤ 0.5.

In the case of C34U G39C A69U, the yeast fitness is ≤ 0.5. For A36G U64C C66U the value was 0.768; for U35A A42C C46U C66U G67C, ≤ 0.5.

In the case of A36C G58A, the yeast fitness was 0.618. On to U35A A69U, for which the yeast fitness was 0.806. The result for A36C A37U G50C C66U reads 0.56.

Consider A36G A45C G52C A69C, for which the yeast fitness stood at 0.54. The result for A36U A42U C46U G56C C61G A65U G67A A70G reads ≤ 0.5; that for A36C A40U C46A G68C, 0.584; that for U35A A37G C49A, ≤ 0.5.

With C34U A36C A40C C55A C66U, the yeast fitness is 0.526. For A36G A37U U64C A65G the value was ≤ 0.5; for C34U A40G U47C, ≤ 0.5; for U35A A42U A43U U59G, 0.541.

For C34U A42C G56C, the yeast fitness is ≤ 0.5. The result for U35C G44A A57U C66G reads ≤ 0.5; that for C34U A40C A43G, 0.513. For A36C G38C A45G the value was 0.585. The result for U35G C62U reads 0.7; that for U35G C62G, 0.597. Take C34U A40G U54C A57G: the yeast fitness is ≤ 0.5. The result for A36G G48A C49U reads 0.606; that for C34U C60G A69G, ≤ 0.5. The result for A36U A45U U53A C62A reads ≤ 0.5; that for C34U A40G C46A C49G A65G, ≤ 0.5; that for C34U G44C U47G, 0.659. For A36G C61U A69C the value was 0.693; for C34U A36G A57G, ≤ 0.5; for U35A U59C C62U C66U, 0.645. For the variant A36G C49U U64C G68C, the yeast fitness was ≤ 0.5. The result for U35A A45C G56A reads 0.636.

Take C34U G48A C49G: the yeast fitness stood at 0.563. For A36G A40C A42G C61U the value was 0.566; for C34U G38A G56A, 0.611. Turning to C34U C46U A69G A70U, the yeast fitness is ≤ 0.5. For A36G C55U G68C the value was 0.594; for U35C A43C C55G A65U, ≤ 0.5; for A36G C60A, 0.575. Take U35C A45G C62A: the yeast fitness was ≤ 0.5. C34U A40G C55G: the yeast fitness was ≤ 0.5. The result for A36G U47A G67C reads ≤ 0.5; that for U35G G51A, 0.634. The result for A36G C61U U64C C66U reads ≤ 0.5; that for U35C C60G, 0.602; that for C34U A37U G58C C62A, 0.736. For A36G A69G the value was 0.932; for C34U A40C, 0.613. With U35C A37U C46G U54C C61A, the yeast fitness was ≤ 0.5.

For U35G A43G, the yeast fitness came to 0.725. For U35A C66G the value was 0.599. In the case of C34U G50C, the yeast fitness was 0.528.

Take U35A A43C C49A: the yeast fitness was 0.566.

As for U35G A40C C62G C66G, the yeast fitness came out at 0.539. For U35G U53G the value was 0.592; for C34U A37U C46A G51A, 0.567; for C34U G52C A70U, ≤ 0.5.

Take A36G G68C: the yeast fitness was 0.779. For U35A C60A A65U A70G the value was ≤ 0.5; for A36C C46G G51A, ≤ 0.5; for C34U A37U C66U, ≤ 0.5. For C34U G50A U59C C62A U64A, the yeast fitness is ≤ 0.5. The result for U35C A37C C55A C60G G63C reads ≤ 0.5; that for A36U A45C C49G, 0.704; that for C34U A37U G58C, 0.543. For C34U G39A G48C A65U the value was ≤ 0.5. For U35G A37G C49U the value was ≤ 0.5; for A36C G48A, 0.594. On to U35A C46A C49G G52A, for which the yeast fitness is 0.572. The result for A36U A37U C55U reads 0.634; that for U35A A40U A57U, 0.625. For A36C A40G C46U the value was 0.569; for C34G U59G G68U, 0.576; for U35G C46U A65C G67C, ≤ 0.5. As for U35A C49U, the yeast fitness is 0.761.

Take U35A C61G: the yeast fitness was ≤ 0.5. For A36G U47C the value was 0.989; for U35A A36U G39A, 0.567.

As to U35G A40C, the yeast fitness worked out at 0.682. The result for C34U C66A reads ≤ 0.5; that for C34U C49U A69U, 0.607; that for C34U G51U C60U C62U A65C A69G, ≤ 0.5. The result for C34U A65U reads 0.574; that for C34U A36U C66U A69U, 0.612. A36G G39C C49U U54G: the yeast fitness turned out to be 0.58.

For the variant U35G U64C A65U, the yeast fitness is ≤ 0.5. For A36C G38C G52A the value was ≤ 0.5; for U35C G68U, 0.657. The result for U35C G68A reads 0.67; that for U35C G68C, 0.644.

As to U35C A42C, the yeast fitness amounted to 0.819. The result for U35C A42U reads 0.819; that for A36C C66U, 0.575. The result for U35G A43U C46G U53C A69C reads ≤ 0.5; that for A36G G52A C66A A69U, ≤ 0.5. With C34U A37G, the yeast fitness worked out at 0.538. The result for U35C G50C U54A reads ≤ 0.5; that for A36G A40U G44A, 1.06; that for U35C A43U U47A, ≤ 0.5. For U35G G51A A65C the value was 0.622; for U35G A57C A70C, ≤ 0.5. For A36G C55A the value was 0.729; for U35C G39A, 0.886. For U35A A65G, the yeast fitness turned out to be 0.751. Take A36U A40U C60A: the yeast fitness is 0.713. For A36G A42C C49A the value was 0.548; for C34U U35C, 0.607. For C34U U35C A40C the value was ≤ 0.5.

In the case of C34U C49U C61U, the yeast fitness came to 0.512. For U35G U64C A69C the value was ≤ 0.5; for C34U G41A, 0.606.

Turning to C34U C61A, the yeast fitness came to 0.563. The result for U35C C55U C62A reads 0.527; that for U35A A45C, 0.576; that for C34U C49U C55U G67A, ≤ 0.5. With A36C A69U, the yeast fitness is 0.63. The result for A36G U54A C60G reads ≤ 0.5; that for U35C A42C G50A, ≤ 0.5.
